{"source": "ChEMBL document CHEMBL3098041", "about": "“Synthesis and anticancer evaluation of 3-substituted quinolin-4-ones and 2,3-dihydroquinolin-4-ones” (Bioorg Med Chem, 2014)", "key": {"MCF7 [1]": {"tested_on": "MCF7", "experiment": "Cytotoxicity against human MCF7 cells assessed as cell viability at 25 uM after 72 hrs by Alamar blue assay", "format": "functional", "conditions": "MCF7, 72 h, read-out: Activity", "procedure,_shortened": "(§1)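 Cells were grown in DMEM with 10% FBS at 37 °C, 5% CO2, humidified. Log-phase cells were seeded in 96-well plates at a fixed density and allowed to adhere for 24 h. Compound or vehicle-only control was added to duplicate wells at one fixed concentration for 72 h. Alamar Blue fluorescence was read (ex 555, em 585 nm) as % viability (0% = total growth inhibition). Assays were run in triplicate.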"}, "HT-29 [2]": {"tested_on": "HT-29", "experiment": "Cytotoxicity against human HT-29 cells assessed as cell viability at 25 uM after 72 hrs by Alamar blue assay", "format": "functional", "conditions": "HT-29, 72 h, read-out: Activity", "procedure,_shortened": "as §1"}, "A-431 [3]": {"tested_on": "A-431", "experiment": "Cytotoxicity against human A431 cells assessed as cell viability at 25 uM after 72 hrs by Alamar blue assay", "format": "functional", "conditions": "A-431, 72 h, read-out: Activity", "procedure,_shortened": "as §1"}, "[4]": {"experiment": "Cytotoxicity against human H460 cells assessed as cell viability at 25 uM after 72 hrs by Alamar blue assay", "format": "functional", "conditions": "NCI-H460, 72 h, read-out: Activity", "procedure,_shortened": "as §1"}, "DU-145 [5]": {"tested_on": "DU-145", "experiment": "Cytotoxicity against human DU145 cells assessed as cell viability at 25 uM after 72 hrs by Alamar blue assay", "format": "functional", "conditions": "DU-145, 72 h, read-out: Activity", "procedure,_shortened": "as §1"}, "MRC5": {"tested_on": "MRC5", "experiment": "Cytotoxicity against human MRC5 cells assessed as cell viability after 72 hrs by Alamar blue assay", "format": "cell-based", "conditions": "MRC5, 72 h", "procedure,_shortened": "(§2)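 This was a dose–response Alamar Blue assay run in triplicate. Cells were kept in DMEM with 10% FBS (37 °C, 5% CO2, humidified). Log-phase cells were plated at a fixed density in 96-well plates and left to adhere for 24 h. Compound or vehicle was added to duplicate wells. After 72 h exposure, metabolic activity was measured by fluorescence (ex 555, em 585 nm).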"}, "DU-145 [6]": {"tested_on": "DU-145", "experiment": "Cytotoxicity against human DU145 cells assessed as cell viability after 72 hrs by Alamar blue assay", "format": "functional, cell-based", "conditions": "DU-145, 72 h", "procedure,_shortened": "as §2"}, "MCF7 [7]": {"tested_on": "MCF7", "experiment": "Cytotoxicity against human MCF7 cells assessed as cell viability after 72 hrs by Alamar blue assay", "format": "functional, cell-based", "conditions": "MCF7, 72 h", "procedure,_shortened": "as §2"}, "[8]": {"experiment": "Cytotoxicity against human H460 cells assessed as cell viability after 72 hrs by Alamar blue assay", "format": "functional, cell-based", "conditions": "NCI-H460, 72 h", "procedure,_shortened": "as §2"}, "A-431 [9]": {"tested_on": "A-431", "experiment": "Cytotoxicity against human A431 cells assessed as cell viability after 72 hrs by Alamar blue assay", "format": "functional, cell-based", "conditions": "A-431, 72 h", "procedure,_shortened": "as §2"}, "HT-29 [10]": {"tested_on": "HT-29", "experiment": "Cytotoxicity against human HT-29 cells assessed as cell viability after 72 hrs by Alamar blue assay", "format": "functional, cell-based", "conditions": "HT-29, 72 h", "procedure,_shortened": "as §2"}}}
{"molecule": "COc1ccc(C2CNc3cc(OC)cc(O)c3C2=O)cc1", "note": "(stereo not given)", "values": [{"measurement": "viability at 25 µM", "setting": "MCF7 [1]", "result": 85.7, "unit": "%"}, {"measurement": "viability at 25 µM", "setting": "HT-29 [2]", "result": 97.3, "unit": "%"}, {"measurement": "viability at 25 µM", "setting": "A-431 [3]", "result": 108, "unit": "%"}, {"measurement": "viability at 25 µM", "setting": "[4]", "result": 94.1, "unit": "%"}, {"measurement": "viability at 25 µM", "setting": "DU-145 [5]", "result": 106, "unit": "%"}]}
{"molecule": "COc1cc2c(c(OC)c1)C(=O)[C@@H](c1ccccc1)CN2", "values": [{"measurement": "viability at 25 µM", "setting": "MCF7 [1]", "result": 83.6, "unit": "%"}, {"measurement": "viability at 25 µM", "setting": "HT-29 [2]", "result": 98.8, "unit": "%"}, {"measurement": "viability at 25 µM", "setting": "A-431 [3]", "result": 98.3, "unit": "%"}, {"measurement": "viability at 25 µM", "setting": "[4]", "result": 87.6, "unit": "%"}, {"measurement": "viability at 25 µM", "setting": "DU-145 [5]", "result": 95.4, "unit": "%"}]}
{"molecule": "COc1cc(OC)c2c(=O)c(-c3cccc(Br)c3)c[nH]c2c1", "values": [{"measurement": "viability at 25 µM", "setting": "HT-29 [2]", "result": 37.8, "unit": "%"}, {"measurement": "viability at 25 µM", "setting": "A-431 [3]", "result": 66.5, "unit": "%"}, {"measurement": "viability at 25 µM", "setting": "[4]", "result": 43.9, "unit": "%"}, {"measurement": "viability at 25 µM", "setting": "DU-145 [5]", "result": 71.8, "unit": "%"}]}
{"molecule": "COc1cc(O)c2c(c1)NCC(c1ccccc1)C2=O", "note": "(stereo not given)", "values": [{"measurement": "viability at 25 µM", "setting": "MCF7 [1]", "result": 83.2, "unit": "%"}, {"measurement": "viability at 25 µM", "setting": "HT-29 [2]", "result": 90.8, "unit": "%"}, {"measurement": "viability at 25 µM", "setting": "A-431 [3]", "result": 90.8, "unit": "%"}, {"measurement": "viability at 25 µM", "setting": "[4]", "result": 78, "unit": "%"}, {"measurement": "viability at 25 µM", "setting": "DU-145 [5]", "result": 81.6, "unit": "%"}]}
{"molecule": "COc1ccc([C@H]2CNc3cc(OC)cc(OC)c3C2=O)cc1", "values": [{"measurement": "viability at 25 µM", "setting": "MCF7 [1]", "result": 85.1, "unit": "%"}, {"measurement": "viability at 25 µM", "setting": "HT-29 [2]", "result": 106, "unit": "%"}, {"measurement": "viability at 25 µM", "setting": "A-431 [3]", "result": 89.6, "unit": "%"}, {"measurement": "viability at 25 µM", "setting": "[4]", "result": 94.3, "unit": "%"}, {"measurement": "viability at 25 µM", "setting": "DU-145 [5]", "result": 91.1, "unit": "%"}]}
{"molecule": "COc1cc(O)c2c(=O)c(-c3ccc(C)cc3)c[nH]c2c1", "values": [{"measurement": "viability at 25 µM", "setting": "HT-29 [2]", "result": 29.6, "unit": "%"}, {"measurement": "viability at 25 µM", "setting": "A-431 [3]", "result": 76.5, "unit": "%"}, {"measurement": "viability at 25 µM", "setting": "[4]", "result": 50.7, "unit": "%"}, {"measurement": "viability at 25 µM", "setting": "DU-145 [5]", "result": 85.1, "unit": "%"}]}
{"molecule": "O=C1c2c(O)cc(O)cc2NCC1c1ccccc1", "note": "(stereo not given)", "values": [{"measurement": "viability at 25 µM", "setting": "MCF7 [1]", "result": 121, "unit": "%"}, {"measurement": "viability at 25 µM", "setting": "HT-29 [2]", "result": 98.5, "unit": "%"}, {"measurement": "viability at 25 µM", "setting": "A-431 [3]", "result": 98.5, "unit": "%"}, {"measurement": "viability at 25 µM", "setting": "[4]", "result": 74.5, "unit": "%"}, {"measurement": "viability at 25 µM", "setting": "DU-145 [5]", "result": 83.1, "unit": "%"}]}
{"molecule": "COc1cc(O)c2c(=O)c(-c3ccc(F)cc3)c[nH]c2c1", "values": [{"measurement": "viability at 25 µM", "setting": "HT-29 [2]", "result": 31.2, "unit": "%"}, {"measurement": "viability at 25 µM", "setting": "A-431 [3]", "result": 71.4, "unit": "%"}, {"measurement": "viability at 25 µM", "setting": "[4]", "result": 38.9, "unit": "%"}, {"measurement": "viability at 25 µM", "setting": "DU-145 [5]", "result": 43.4, "unit": "%"}]}
{"molecule": "COc1cc(OC)c2c(=O)c(-c3ccc(F)cc3)c[nH]c2c1", "values": [{"measurement": "viability at 25 µM", "setting": "HT-29 [2]", "result": 114, "unit": "%"}, {"measurement": "viability at 25 µM", "setting": "A-431 [3]", "result": 103, "unit": "%"}, {"measurement": "viability at 25 µM", "setting": "[4]", "result": 86, "unit": "%"}, {"measurement": "viability at 25 µM", "setting": "DU-145 [5]", "result": 88.7, "unit": "%"}]}
{"molecule": "COc1cc(OC)c2c(=O)c(-c3ccc(C)cc3)c[nH]c2c1", "values": [{"measurement": "viability at 25 µM", "setting": "HT-29 [2]", "result": 102, "unit": "%"}, {"measurement": "viability at 25 µM", "setting": "A-431 [3]", "result": 89.9, "unit": "%"}, {"measurement": "viability at 25 µM", "setting": "[4]", "result": 53.8, "unit": "%"}, {"measurement": "viability at 25 µM", "setting": "DU-145 [5]", "result": 76.6, "unit": "%"}]}
{"molecule": "COc1cc(OC)c2c(=O)c(-c3ccc(Br)cc3)c[nH]c2c1", "values": [{"measurement": "viability at 25 µM", "setting": "MCF7 [1]", "result": 35.3, "unit": "%"}, {"measurement": "viability at 25 µM", "setting": "HT-29 [2]", "result": 26.2, "unit": "%"}, {"measurement": "viability at 25 µM", "setting": "A-431 [3]", "result": 69.1, "unit": "%"}, {"measurement": "viability at 25 µM", "setting": "[4]", "result": 33.5, "unit": "%"}, {"measurement": "viability at 25 µM", "setting": "DU-145 [5]", "result": 74.8, "unit": "%"}]}
{"molecule": "COc1cc(O)c2c(=O)c(-c3ccc(Br)cc3)c[nH]c2c1", "values": [{"measurement": "viability at 25 µM", "setting": "MCF7 [1]", "result": 52.6, "unit": "%"}, {"measurement": "viability at 25 µM", "setting": "HT-29 [2]", "result": 29.2, "unit": "%"}, {"measurement": "viability at 25 µM", "setting": "A-431 [3]", "result": 104, "unit": "%"}, {"measurement": "viability at 25 µM", "setting": "[4]", "result": 65.5, "unit": "%"}, {"measurement": "viability at 25 µM", "setting": "DU-145 [5]", "result": 73.5, "unit": "%"}]}
{"molecule": "COc1cc(O)c2c(=O)c(-c3cccc(Br)c3)c[nH]c2c1", "values": [{"measurement": "IC50", "setting": "MRC5", "result": 6.7, "unit": "µM"}, {"measurement": "IC50", "setting": "DU-145 [6]", "result": 9.5, "unit": "µM"}, {"measurement": "IC50", "setting": "MCF7 [7]", "result": 21.9, "unit": "µM"}, {"measurement": "IC50", "setting": "[8]", "result": 9.2, "unit": "µM"}, {"measurement": "IC50", "setting": "A-431 [9]", "result": 5.5, "unit": "µM"}, {"measurement": "IC50", "setting": "HT-29 [10]", "result": 3.6, "unit": "µM"}, {"measurement": "viability at 25 µM", "setting": "HT-29 [2]", "result": 14.1, "unit": "%"}, {"measurement": "viability at 25 µM", "setting": "A-431 [3]", "result": 1, "unit": "%"}, {"measurement": "viability at 25 µM", "setting": "[4]", "result": 2, "unit": "%"}, {"measurement": "viability at 25 µM", "setting": "DU-145 [5]", "result": 10, "unit": "%"}]}
